In ChEMBL document CHEMBL1121382, “Inhibitors of polyamine biosynthesis. 8. Irreversible inhibition of mammalian S-adenosyl-L-methionine decarboxylase by substrate analogues” (J Med Chem, 1980):

T1: S-adenosylmethionine decarboxylase proenzyme (Rattus norvegicus) (UniProt P17708)
T1 sequence (whole entry): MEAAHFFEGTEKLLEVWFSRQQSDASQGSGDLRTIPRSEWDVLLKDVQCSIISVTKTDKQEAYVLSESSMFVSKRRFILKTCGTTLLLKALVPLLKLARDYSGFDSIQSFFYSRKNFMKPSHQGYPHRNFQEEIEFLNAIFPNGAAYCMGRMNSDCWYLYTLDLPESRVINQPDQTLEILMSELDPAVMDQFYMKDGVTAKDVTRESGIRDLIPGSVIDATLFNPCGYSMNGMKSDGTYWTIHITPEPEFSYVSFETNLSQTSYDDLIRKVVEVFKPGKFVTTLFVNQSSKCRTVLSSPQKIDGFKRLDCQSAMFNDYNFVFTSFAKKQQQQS

T2: S-adenosylmethionine decarboxylase proenzyme (Rattus norvegicus, UniProt P17708)
T2 sequence (P17708 whole entry): T1 sequence (whole entry)

B1: S-adenosylmethionine decarboxylase proenzyme (Rattus norvegicus), P17708 (protein)
chain: T1 sequence (whole entry)

Legend:
[1] = target: T1, S-adenosylmethionine decarboxylase proenzyme (Rattus norvegicus); assay: Tested for S-adenosyl-L-methionine decarboxylase activity recovered after 40 min of 0.2 mM + 1 mM NaBH3CN compound in incubation media; assay type: functional
Procedure, shortened: (§1)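 Rat liver enzyme (105000g supernatant from livers of male Sprague-Dawley rats, ammonium sulfate 35–65% cut, methylglyoxal bis(guanylhydrazone)-Sepharose eluate) preincubated at 37 °C, pH 7.0, with 0.3 mg BSA, inhibitor 0, 0.2 or 0.4 mM, ±1.0 mM sodium cyanoborohydride. Aliquots taken at 0, 40, 80 min; activity assayed at 0.2 mM substrate; expressed as % of no-addition control.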

[2] = target: T2, S-adenosylmethionine decarboxylase proenzyme; assay: Tested for inhibition against S-adenosyl-L-methionine decarboxylase from rat liver
Procedure, shortened: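 Partially purified rat liver enzyme; 0.1 M sodium phosphate pH 7.0, 2.5 mM DTT, 2.5 mM putrescine; S-[1-14C]adenosyl-L-methionine at 2.0 × 10⁻⁶ to 1.60 × 10⁻⁴ M; inhibitor 6.25 × 10⁻⁵, 1.25 × 10⁻⁴, 2.50 × 10⁻⁴ M; 30 min, 37 °C; released 14CO2 trapped in ethanolamine and counted, blank-corrected; apparent Ki from short incubations.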

[3] = target: T1, S-adenosylmethionine decarboxylase proenzyme (Rattus norvegicus); assay: Tested for S-adenosyl-L-methionine decarboxylase activity recovered after 40 min of 0.2 mM compound in incubation media; assay type: functional; procedure, shortened: as §1
[4] = target: T1, S-adenosylmethionine decarboxylase proenzyme (Rattus norvegicus); assay: Tested for S-adenosyl-L-methionine decarboxylase activity recovered after 80 min of 0.4 mM compound in incubation media; assay type: functional; procedure, shortened: as §1
[5] = target: T1, S-adenosylmethionine decarboxylase proenzyme (Rattus norvegicus); assay: Tested for S-adenosyl-L-methionine decarboxylase activity recovered after 40 min of 0.4 mM compound in incubation media; assay type: functional; procedure, shortened: as §1
[6] = target: T1, S-adenosylmethionine decarboxylase proenzyme (Rattus norvegicus); assay: Tested for S-adenosyl-L-methionine decarboxylase activity recovered after 80 min of 0.2 mM compound in incubation media; assay type: functional; procedure, shortened: as §1
[7] = target: T1, S-adenosylmethionine decarboxylase proenzyme (Rattus norvegicus); assay: Tested for S-adenosyl-L-methionine decarboxylase activity recovered after 40 min of 0.2 mM + 1 mM NaBH3CN compound in incubation media
[8] = target: T1, S-adenosylmethionine decarboxylase proenzyme (Rattus norvegicus); assay: Tested for S-adenosyl-L-methionine decarboxylase activity recovered after 40 min of 0.4 mM compound in incubation media
[9] = target: T1, S-adenosylmethionine decarboxylase proenzyme (Rattus norvegicus); assay: Tested for S-adenosyl-L-methionine decarboxylase activity recovered after 40 min of 0.2 nM compound in incubation media; assay type: functional; conditions: in the assay text read “0.2 mM” for “0.2 nM”
Procedure, shortened: (§2)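 Partially purified rat liver AdoMetDC (ammonium sulfate, then MGBG-Sepharose) preincubated at 37 °C, pH 7.0, with BSA and 0.2 mM inhibitor, no reductant. Aliquots removed at 40 or 80 min, then assayed 30 min at 37 °C in phosphate pH 7.0 with 2.5 mM putrescine, DTT and 0.2 mM [1-14C]AdoMet. Released 14CO2 trapped and counted; activity given as % of buffer-only control at the same time.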

[10] = target: T1, S-adenosylmethionine decarboxylase proenzyme (Rattus norvegicus); assay: Tested for S-adenosyl-L-methionine decarboxylase activity recovered after 80 min of 0.4 mM compound in incubation media
[11] = target: T1, S-adenosylmethionine decarboxylase proenzyme (Rattus norvegicus); assay: Tested for S-adenosyl-L-methionine decarboxylase activity recovered after 80 min of 0.2 nM compound in incubation media; assay type: functional; conditions: in the assay text read “0.2 mM” for “0.2 nM”; procedure, shortened: as §2
[12] = substrate: C[S+](CC[C@H](N)C(=O)[O-])C[C@H]1O[C@@H](n2cnc3c(N)ncnc32)[C@H](O)[C@@H]1O

| Molecule | Activity [1] | Ki [2] | Activity [3] | Activity [4] | Activity [5] | Activity [6] | Activity [7] | Activity [8] | Activity [9] | Activity [10] | Activity [11] | Km [12] |
| --- | --- | --- | --- | --- | --- | --- | --- | --- | --- | --- | --- | --- |
| C[S+](CCC(C)(N)C(=O)O)C[C@H]1O[C@@H](n2cnc3c(N)ncnc32)[C@H](O)[C@@H]1O (some centres undefined) | 50% | 180 µM | 89% | 62% | 77% | 81% | – | – | – | – | – | – |
| CC(N)CC[S+](C)C[C@H]1O[C@@H](n2cnc3c(N)ncnc32)[C@H](O)[C@@H]1O (some centres undefined) | – | 120 µM | – | – | – | – | 21% | 65% | 75% | 42% | 66% | – |
| CN(CCCN)C[C@H]1O[C@@H](n2cnc3c(N)ncnc32)[C@H](O)[C@@H]1O | – | 110 µM | – | – | – | – | 94% | 93% | 95% | 97% | 97% | – |
| B1 | – | – | – | – | – | – | – | – | – | – | – | 51.4 µM |
